Platelet DG rel = modulates dense granule release in human platelets; human platelet-rich plasma, SFLLRN dense granule ATP release, luminescence; inhibition, %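 (compounds screened at 7.5 µM in platelet-rich plasma)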; 300,000 tested, 0.22% active; AID 1663;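 active = mean replicate score, as percent of positive control, at or above 50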
SENP6 inh = SENP6 protease inhibition | Q9GZR1 | Recombinant SENP6 catalytic domain, aminoluciferin luminescence | inhibition, % at 10 µM | 330,000 tested, 1.8% active | AID 2599;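 active = inhibition above about 50% at the single tested dose, limit read from the data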
SENP1 FRET inh = inhibitors of human SENP1 SUMO protease catalytic domain; Q9P0U3; recombinant SENP1 catalytic domain, CyPet-SUMO1-YPet FRET cleavage; inhibition, % at 10 µM; 360,000 tested, 0.21% active;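 active = inhibition at least 30% at 10 µM, raw YFP signal under a set limit, fluorescence ratio 0.5 to 1.5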
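Test system: human SENP1 catalytic domain; medium: Tris pH 8 buffer plus EDTA, NaCl, BME, BSA, NP40, catalase; incubation: 50 min reaction at room temperature; technique: FRET, CFP and YFP emission; controls: no-enzyme low control and enzyme-plus-DMSO high control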
SENP8 block-1 = inhibitors of human SENP8 protease; Q96LD8; purified SENP8, Z-RLRGG-aminoluciferin cleavage, luminescence; inhibition, % at 10 µM; 330,000 tested, 1.2% active; AID 2540; in the data active = inhibition above about 50%
Target sequence (Q96LD8 whole entry, looked up): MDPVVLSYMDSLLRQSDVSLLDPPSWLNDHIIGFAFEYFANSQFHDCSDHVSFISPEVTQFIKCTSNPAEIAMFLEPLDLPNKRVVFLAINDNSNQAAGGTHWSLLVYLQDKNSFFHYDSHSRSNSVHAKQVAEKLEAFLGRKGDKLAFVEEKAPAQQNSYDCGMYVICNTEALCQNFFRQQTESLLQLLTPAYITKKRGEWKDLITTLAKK
SENP8 block-2 = SENP8 (human) protease inhibition | Q96LD8 | recombinant SENP8, Nedd8 substrate fluorescence | inhibition, % at 20 µM | 360,000 tested, 0.64% active; in the data active = inhibition mostly above about 40%, no sharp cut-off; inactive = mostly below about 27%
SENP7 inh = blocks the human protease SENP7; inhibition, % at 5 µM; recombinant SENP7, Z-RLRGG-aminoluciferin luminescence, 40 min; 330,000 tested, 1.5% active;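 active = inhibition above about 50% at the single test dose, limit read from the data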
SENP8 confirm = confirmation of human SENP8 protease inhibitors; Recombinant SENP8, Z-RLRGG-aminoluciferin luminescence, 60 min; shares compounds with SENP7 inh; 6,200 tested, 40% active; inhibition, % at 12.5 µM;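 active = mean inhibition across replicates above about 50%, limit read from the data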
SENP6 conf = confirmation of human SENP6 protease inhibitors; 6,200 tested, 58% active; shares compounds with SENP7 inh; recombinant SENP6, Z-RLRGG-aminoluciferin luminescence; inhibition, % at 12.5 µM
SENP7 confirm = confirmation of human SENP7 protease inhibitors | shares compounds with SENP7 inh | recombinant SENP7, Z-RLRGG-aminoluciferin luminescence, 40 min | 6,200 tested, 69% active | inhibition, % at 12.5 µM
Casp3 select = selectivity test for SENP inhibitors: human caspase-3 inhibition | shares compounds with SENP7 inh | inhibition, % at 12.5 µM | purified caspase-3, Z-DEVD-aminoluciferin luminescence, 60 min | 6,200 tested, 60% active;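 active = mean inhibition above about 50%, limit read from the data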
Target sequence (P42574 28-227 limits assumed): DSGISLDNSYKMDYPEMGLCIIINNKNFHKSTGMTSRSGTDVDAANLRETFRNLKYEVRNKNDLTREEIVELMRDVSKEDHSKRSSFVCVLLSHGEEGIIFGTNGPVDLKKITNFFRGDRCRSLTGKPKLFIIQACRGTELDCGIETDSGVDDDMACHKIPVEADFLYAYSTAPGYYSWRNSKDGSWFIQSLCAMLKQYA
Luc interf = counter-screen for SENP inhibitors: luminescence interference. shares compounds with SENP7 inh. Pre-incubated SENP8/Z-RLRGG-aminoluciferin, luciferase luminescence interference. inhibition, % at 12.5 µM. 6,200 tested, 39% active;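 active = mean inhibition above about 50% when retested at one dose, limit read from the data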
Hits are given with their value. Rows were chosen to be rich in hits. Some 2.6% of all compounds tested hit in one or more screens of this group.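 The calls were made as follows, unless noted: active = mean inhibition above about 50% in the one-dose retest (limit read from the data); inactive = the rest.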

NC(=O)c1ccc2c(=O)c(O)c(-c3cc(Cl)c(N)c(Cl)c3)[nH]c2c1 was read as Platelet DG rel inactive, SENP6 inh inactive, SENP1 FRET inh inactive, SENP8 block-1 inactive, SENP8 block-2 inactive and SENP7 inh inactive.
CSc1nc2ccc(NC(=O)c3ccccn3)cc2s1 was read as Platelet DG rel inactive, SENP6 inh 78, SENP1 FRET inh inactive, SENP8 block-1 90, SENP8 block-2 inactive, SENP7 inh 93, SENP8 confirm 52, SENP6 conf 86, SENP7 confirm 98, Casp3 select 93 and Luc interf inactive.
O=[N+]([O-])c1ccc(C=NNC(=S)Nc2ccc(F)cc2)cc1 was read as SENP1 FRET inh inactive and SENP8 block-2 inactive.
Screening CCCN(CC(=O)Nc1ccccc1OC)C(=O)c1cc(-c2cccs2)nn1-c1ccccc1 returned Platelet DG rel inactive, SENP6 inh inactive, SENP1 FRET inh inactive, SENP8 block-1 inactive, SENP8 block-2 inactive and SENP7 inh inactive.
Screening CCCCC[C@@H](C)N1C[C@@H](COCc2ccccc2)Oc2cc(N3CC[C@H](N(C)C)C3)ccc2S1(=O)=O returned SENP1 FRET inh inactive and SENP8 block-2 inactive.
`CC(C)(C)c1ccc(C(=O)Nc2cnccn2)cc1` gave Platelet DG rel inactive, SENP6 inh 52, SENP1 FRET inh inactive, SENP8 block-1 inactive, SENP8 block-2 inactive, SENP7 inh 55, SENP8 confirm inactive, SENP6 conf inactive, SENP7 confirm 60, Casp3 select 63 and Luc interf inactive.
Screening O=c1oc(CCCO)cc2ccc(/C=C/c3cccc([N+](=O)[O-])c3)cc12 returned SENP6 inh inactive, SENP1 FRET inh inactive, SENP8 block-1 inactive, SENP8 block-2 inactive, SENP7 inh 61, SENP8 confirm inactive, SENP6 conf inactive, SENP7 confirm inactive, Casp3 select inactive and Luc interf inactive.
For Cn1cc(Cl)c(C(=O)Nc2nc3ccccc3s2)n1 the results were Platelet DG rel inactive, SENP6 inh 96, SENP1 FRET inh inactive, SENP8 block-1 96, SENP8 block-2 inactive, SENP7 inh inactive, SENP8 confirm inactive, SENP6 conf 98, SENP7 confirm 103, Casp3 select 96 and Luc interf inactive.
Cc1ccc(C(=O)N[C@H](C(=O)NC2CCCCCCC2)C(C)C)cc1 was read as SENP6 inh inactive, SENP1 FRET inh inactive, SENP8 block-1 inactive, SENP8 block-2 inactive and SENP7 inh inactive.
CCOc1ccc(N=Cc2ccc(N(C)C)cc2)c(O)c1 was read as SENP1 FRET inh inactive and SENP8 block-2 inactive.
Screening CC(C)c1ccc(C2CC(=O)N3CN(C)CSC3=C2C#N)cc1 (stereo not given) returned Platelet DG rel inactive, SENP6 inh inactive, SENP1 FRET inh inactive, SENP8 block-1 inactive, SENP8 block-2 inactive and SENP7 inh inactive.
`CCCNC(=O)C1CC(=O)N(c2ccc(OCc3ccc(Cl)cc3)cc2)C1` (stereo not given) gave Platelet DG rel inactive, SENP6 inh 84, SENP1 FRET inh inactive, SENP8 block-1 61, SENP8 block-2 inactive, SENP7 inh 88, SENP8 confirm inactive, SENP6 conf inactive, SENP7 confirm inactive, Casp3 select inactive and Luc interf inactive.
For C(=C\c1ccco1)/c1nc2ccccc2[nH]1 the results were Platelet DG rel inactive, SENP6 inh inactive, SENP1 FRET inh inactive, SENP8 block-1 inactive, SENP8 block-2 inactive and SENP7 inh inactive.
For CS/C(N)=N/C(=S)Nc1cccc(Cl)c1 the results were Platelet DG rel inactive, SENP6 inh 58.0, SENP1 FRET inh inactive, SENP8 block-1 inactive, SENP8 block-2 inactive, SENP7 inh inactive, SENP8 confirm 71.7, SENP6 conf 67.8, SENP7 confirm 88.5, Casp3 select 56.7 and Luc interf 75.5.
`CC1(C(=O)NCc2ccc3c(c2)OCO3)CCN1C(=O)CCc1ccc(Cl)cc1Cl` (stereo not given) gave SENP1 FRET inh inactive and SENP8 block-2 inactive.
Screening COc1ccc(OC)c(C2=NS(=O)(=O)N(C)C(C(=O)Nc3ccc(F)cc3F)=C2)c1 returned Platelet DG rel inactive, SENP6 inh inactive, SENP1 FRET inh inactive, SENP8 block-1 inactive, SENP8 block-2 inactive and SENP7 inh inactive.
Cc1c(C(=O)/C=C/c2cccs2)oc2ccc(F)cc12 was read as Platelet DG rel inactive, SENP6 inh 52, SENP1 FRET inh inactive, SENP8 block-1 inactive, SENP8 block-2 inactive, SENP7 inh inactive, SENP8 confirm inactive, SENP6 conf inactive, SENP7 confirm inactive, Casp3 select inactive and Luc interf inactive.
`O=C1NC[C@@H](CCCCN2CCN(CCc3ccc(O)cc3)C(=O)C2=O)N(CCC2CCCCC2)C1=O` gave SENP1 FRET inh inactive and SENP8 block-2 inactive.
O=C(N/N=C/c1c(Cl)cccc1Cl)c1n[nH]c2c1CCCC2 was read as Platelet DG rel inactive, SENP6 inh inactive, SENP1 FRET inh inactive, SENP8 block-1 68, SENP8 block-2 inactive, SENP7 inh 71, SENP8 confirm inactive, SENP6 conf 72, SENP7 confirm 92, Casp3 select 80 and Luc interf inactive.
COc1cc(NCCCCCCCN)c2ncccc2c1 was read as Platelet DG rel inactive, SENP6 inh 94, SENP1 FRET inh inactive, SENP8 block-1 89, SENP8 block-2 inactive, SENP7 inh 95, SENP8 confirm 70, SENP6 conf 87, SENP7 confirm 63, Casp3 select 97 and Luc interf inactive.
For Cc1cccc(/C=N/NC(=O)c2cccc([N+](=O)[O-])c2)n1 the results were Platelet DG rel inactive, SENP6 inh inactive, SENP1 FRET inh inactive, SENP8 block-1 inactive, SENP8 block-2 inactive and SENP7 inh inactive.
